Source: ChEMBL document CHEMBL4699542, “Design and synthesis of novel methoxypyridine-derived gamma-secretase modulators” (Bioorg Med Chem, 2020)
≈ marks a conversion by molar mass, not a printed value.

What was measured:
[1] = Kinetic aqueous solubility of the compound in pH 7.4 PBS buffer by UV/Visible absorbance analysis; assay type: physicochemical; details: read-out: Kinetic_solubility
Summary of the method: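 Kinetic solubility determined in PBS at pH 7.4 by UV/Vis absorbance, reported in μM.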

[2] = molecular target: Gamma-secretase; assay: Modulation of gamma secretase in human SH-SY5Y cells overexpressing wild type APP751 assessed as effect on amyloid beta42 level by meso scale discovery; assay type: cell-based
[3] = Metabolic stability in rat liver microsomes assessed as parent compound remaining at 1 uM incubated for 30 mins; assay type: ADME, Microsome; details: 0.5 h
Summary of the method: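 Test compound at 1 μM incubated 30 min with human, rat or mouse liver microsomes (1 mg/mL); parent remaining expressed as %.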

[4] = molecular target: T1, Cytochrome P450 1A2 (Homo sapiens, UniProt P05177); assay: Inhibition of recombinant CYP1A2 (unknown origin) by fluorescence-based assay; assay type: ADME
T1 sequence (P05177 whole entry): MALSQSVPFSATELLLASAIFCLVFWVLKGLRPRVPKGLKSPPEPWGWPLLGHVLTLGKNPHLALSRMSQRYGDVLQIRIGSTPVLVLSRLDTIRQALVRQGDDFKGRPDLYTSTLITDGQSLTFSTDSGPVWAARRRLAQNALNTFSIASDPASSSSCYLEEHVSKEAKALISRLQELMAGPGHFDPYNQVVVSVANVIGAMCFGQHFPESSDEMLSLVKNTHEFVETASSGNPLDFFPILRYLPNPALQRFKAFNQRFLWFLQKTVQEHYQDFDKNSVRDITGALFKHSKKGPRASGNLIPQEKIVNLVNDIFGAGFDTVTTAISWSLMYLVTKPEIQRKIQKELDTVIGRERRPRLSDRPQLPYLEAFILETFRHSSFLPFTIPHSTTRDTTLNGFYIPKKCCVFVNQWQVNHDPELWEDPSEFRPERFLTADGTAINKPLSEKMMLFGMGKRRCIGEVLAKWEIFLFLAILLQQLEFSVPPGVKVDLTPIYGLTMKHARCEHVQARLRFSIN
Summary of the method: (§1)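 Recombinant CYP isoforms (five tested) screened for inhibition in fluorescence-based assays; IC50 in μM.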

[5] = molecular target: Cytochrome P450 2C9 (Homo sapiens, UniProt P11712); assay: Inhibition of recombinant CYP2C9 (unknown origin) by fluorescence-based assay; assay type: ADME; summary of the method: as §1
[6] = molecular target: Cytochrome P450 2C19 (Homo sapiens, UniProt P33261); assay: Inhibition of recombinant CYP2C19 (unknown origin) by fluorescence-based assay; assay type: ADME; summary of the method: as §1
[7] = Cmax in CD-1 mouse at 1 mg/kg, iv administered as single dose measured up to 24 hrs; assay type: ADME, organism-based; parameters: route intravenous, dose 1 mg/kg, time <=24; details: in vivo
Summary of the method: (§2)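 Male CD-1 mice, 6–8 weeks old, single dose by tail vein (1 mg/kg, 3% NMP/45% PEG300/12% ethanol/40% water) or oral gavage (5 mg/kg, 5% NMP/95% PEG300). Retro-orbital plasma sampled 0.083 (iv only) to 24 h, n=3/timepoint, and analysed by HPLC/MS/MS. Non-compartmental analysis. Half-life taken from the terminal phase using ≥3 non-zero points after Tmax.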

[8] = AUC infinity in CD-1 mouse at 1 mg/kg, iv administered as single dose measured up to 24 hrs; assay type: ADME, organism-based; parameters: route intravenous, dose 1 mg/kg, time <=24; details: in vivo; summary of the method: as §2
[9] = Ratio of drug concentration in CD-1 mouse brain to plasma at 5 mg/kg, po measured after 1 hr; assay type: ADME, organism-based
Summary of the method: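 Male CD-1 mice dosed once iv (1 mg/kg) or by oral gavage (5 mg/kg). Brain and plasma collected 1 h post dose (n=3/timepoint). Drug levels by HPLC/MS/MS; brain/plasma ratio calculated from these levels.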

[10] = AUC infinity in CD-1 mouse at 5 mg/kg, po administered as single dose measured up to 24 hrs; assay type: ADME, organism-based; parameters: route oral, dose 5 mg/kg, time <=24; details: in vivo; summary of the method: as §2
[11] = Apparent permeability from apical to basolateral membrane in MDCK-MDR1 cells; assay type: ADME, cell-based, Canis lupus familiaris; details: dog
Summary of the method: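 Apical-to-basolateral apparent permeability (×10⁻⁶ cm/s) measured across MDR1-MDCK cell monolayers.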

[12] = In vivo modulation of gamma secretase in transgenic J20 mouse overexpressing human APP assessed as reduction in plasma amyloid beta40 level at 25 mg/kg, po administered via gavage for 3 consecutive days and measured after 4 hrs post last dose on day 3 by meso scale discovery relative to control; assay type: functional; parameters: scale not given: the % may be the effect or the level left; details: time 3 day
Summary of the method: (§3)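 Female J20 mice, 5–6 months old (n=5/dose), dosed orally at 25, 50 or 100 mg/kg or with vehicle (5% NMP/95% PEG300) for 3 consecutive days. Plasma was taken 4 h after the final dose. Aβ38/40/42 measured by Meso Scale multiplex immunoassay, with % reduction relative to vehicle. Mean ± SEM, ANOVA.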

[13] = In vivo modulation of gamma secretase in transgenic J20 mouse overexpressing human APP assessed as reduction in plasma amyloid beta40 level at 100 mg/kg, po administered via gavage for 3 consecutive days and measured after 4 hrs post last dose on day 3 by meso scale discovery relative to control; assay type: functional; parameters: scale not given: the % may be the effect or the level left; details: time 3 day; summary of the method: as §3
[14] = In vivo modulation of gamma secretase in transgenic J20 mouse overexpressing human APP assessed as reduction in plasma amyloid beta42 level at 25 mg/kg, po administered via gavage for 3 consecutive days and measured after 4 hrs post last dose on day 3 by meso scale discovery relative to control; assay type: functional; parameters: scale not given: the % may be the effect or the level left; details: time 3 day; summary of the method: as §3
[15] = In vivo modulation of gamma secretase in transgenic J20 mouse overexpressing human APP assessed as reduction in plasma amyloid beta42 level at 100 mg/kg, po administered via gavage for 3 consecutive days and measured after 4 hrs post last dose on day 3 by meso scale discovery relative to control; assay type: functional; parameters: scale not given: the % may be the effect or the level left; details: time 3 day
Summary of the method: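 Female J20 mice, 5–6 months old (n=5/dose), given vehicle (5% NMP/95% PEG300) or test article at 25, 50 or 100 mg/kg by oral gavage daily for 3 days. Sacrificed 4 h after final dose; plasma Aβ38/40/42 quantified by Meso Scale multiplex (SECTOR Imager 6000). Percent reduction versus vehicle; mean ± SEM, ANOVA.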

[16] = Drug level in plasma of transgenic J20 mouse overexpressing human APP at 50 mg/kg, po administered via gavage for 3 consecutive days and measured after 4 hrs post last dose on day 3 by HPLC-MS/MS analysis; assay type: ADME, organism-based; details: time 3 day
Summary of the method: (§4)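 Female J20 mice, 5–6 months old, given 25, 50 or 100 mg/kg orally (5% NMP/95% PEG300) daily for 3 days, n=5/dose. Plasma and brain taken 4 h after the final dose and analysed by LC-MS/MS. LLOQ was 1 ng/mL in plasma and 5 ng/g in brain.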

[17] = Drug level in brain of transgenic J20 mouse overexpressing human APP at 50 mg/kg, po administered via gavage for 3 consecutive days and measured after 4 hrs post last dose on day 3 by HPLC-MS/MS analysis; assay type: ADME, organism-based; details: time 3 day, read-out: Ct; summary of the method: as §4
[18] = Ratio of drug level in brain to plasma of transgenic J20 mouse overexpressing human APP at 100 mg/kg, po administered via gavage for 3 consecutive days and measured after 4 hrs post last dose on day 3 by HPLC-MS/MS analysis; assay type: ADME, organism-based; details: 72 h, time 3 day
Summary of the method: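 Female J20 mice, 5–6 months old (n=5/dose), dosed by oral gavage once daily for 3 days in 5% NMP/95% PEG300 vehicle. Sacrificed 4 h after the day-3 dose. Plasma and brain drug levels measured by LC-MS/MS (LLOQ 1 ng/mL plasma, 5 ng/g brain). Ratio = brain level/plasma level.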

Sequence of Cytochrome P450 2C19 (P33261 whole entry): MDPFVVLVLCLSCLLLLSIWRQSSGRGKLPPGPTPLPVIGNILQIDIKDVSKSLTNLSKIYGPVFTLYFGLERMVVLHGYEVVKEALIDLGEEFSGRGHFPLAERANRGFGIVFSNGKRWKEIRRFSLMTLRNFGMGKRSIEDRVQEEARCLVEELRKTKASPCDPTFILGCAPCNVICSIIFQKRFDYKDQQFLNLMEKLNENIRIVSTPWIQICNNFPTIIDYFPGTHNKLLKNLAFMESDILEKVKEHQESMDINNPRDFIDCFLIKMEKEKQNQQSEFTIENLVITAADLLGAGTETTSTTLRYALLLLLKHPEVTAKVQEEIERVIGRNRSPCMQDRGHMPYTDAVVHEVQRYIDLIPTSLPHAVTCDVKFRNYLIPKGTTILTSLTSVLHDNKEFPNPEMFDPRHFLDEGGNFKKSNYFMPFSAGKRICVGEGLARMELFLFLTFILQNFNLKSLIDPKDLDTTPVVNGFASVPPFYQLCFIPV
Sequence of Cytochrome P450 2C9 (P11712 whole entry): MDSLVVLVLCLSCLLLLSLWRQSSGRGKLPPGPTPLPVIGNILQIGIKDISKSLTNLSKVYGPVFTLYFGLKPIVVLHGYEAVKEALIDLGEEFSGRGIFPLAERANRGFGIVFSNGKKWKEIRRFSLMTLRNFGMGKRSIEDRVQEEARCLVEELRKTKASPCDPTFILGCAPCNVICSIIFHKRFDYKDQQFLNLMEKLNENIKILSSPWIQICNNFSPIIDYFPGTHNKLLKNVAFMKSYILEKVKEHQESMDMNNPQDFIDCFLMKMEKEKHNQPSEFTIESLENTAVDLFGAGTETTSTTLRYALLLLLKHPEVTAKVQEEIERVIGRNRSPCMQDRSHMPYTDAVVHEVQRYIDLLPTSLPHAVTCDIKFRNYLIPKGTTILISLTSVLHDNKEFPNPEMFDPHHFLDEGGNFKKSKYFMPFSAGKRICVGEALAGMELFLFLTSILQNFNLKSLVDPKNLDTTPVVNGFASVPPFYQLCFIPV

SMILES | solubility kinetic [1] [µM] | IC50 [2] [µM] | Stabilty [3] [%] | IC50 [4] [µM] | IC50 [5] [µM] | IC50 [6] [µM] | Cmax [7] [ng/mL] | AUC [8] [ng·h/mL] | BPR [9] | AUC [10] [ng·h/mL] | Papp [11] | Activity [12] [%] | Activity [13] [%] | Activity [14] [%] | Activity [15] [%] | concentration at 72 h [16] [ng/mL] | concentration at 72 h [17] [ng/g] | BPR [18]
CCn1nc2c(c1Nc1nc(-c3ccc(-n4cnc(C)c4)c(OC)n3)cs1)CCC2 | 7.8 (≈ 3.29 µg/mL) | 0.019 | 67 | > 100 | > 100 | > 100 | 549 | 383 | 0.4 | 1257 | 29.6 10^-6 cm/s | 19 | 68 | 29 | 76 | 223 | 83 | 0.46
COc1nc(-c2csc(Nc3c4c(nn3CCF)CCCC4)n2)ccc1-n1cnc(C)c1 | 15 (≈ 6.8 µg/mL) | 0.014 | 100 | > 100 | 6.8 | 4.6 | 309 | 288 | 0.68 | 669 | 32.6 10^-6 cm/s | 11 | 46 | 18 | 55 | 639 | 282 | 0.57
